These results are taken from ChEMBL document CHEMBL3994580, “A novel class of α-glucosidase and HMG-CoA reductase inhibitors from Ganoderma leucocontextum and the anti-diabetic properties of ganomycin I in KK-Ay mice” (Eur J Med Chem, 2017).

Active and inactive are the calls of the source. The rule behind the calls is not given here.

In one data set the test system is Saccharomyces cerevisiae. In words: Non-competitive inhibition of baker's yeast alpha-glucosidase using varying levels of p-nitrophenyl alpha-D-glucopyranoside as substrate preincubated for 10 mins followed by substrate addition measured for 15 mins by Lineweaver-Burk plot analysis. The essentials:
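Kinetics with inhibitor at 0.3 to 1 μM against α-glucosidase. pNPG at 2, 4, 6 and 8 μM. Initial velocities measured with and without inhibitor, and inhibition type assigned from Michaelis-Menten and Lineweaver-Burk plots.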

The test system of data set [1] is Mus musculus. Kind of data set: Acute toxicity in mouse assessed as mortality up to […], po up to 14 days. The format is organism-based. To be noted: in vivo, 336 h.
Data set [2] has as its system Mus musculus. Kind of data set: Antidiabetic activity in KK-Ay diabetic mouse model assessed as reduction in blood glucose level after 4 hrs fasting at 1 to 5 mg/kg/day administered via oral gavage once daily measured on day 3 post dose. Format: functional, organism-based. The essentials:
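KK-Ay mice on high-fat diet, gavaged once daily (1 or 5 mg/kg; rosiglitazone 10 mg/kg). Blood glucose monitored sequentially after 4 h fasting. Mean ± SEM, n = 8, compared with the KK-Ay model group.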

The subject of data set [3] is Mus musculus. In words: Antidiabetic activity in KK-Ay diabetic mouse model assessed as reduction in free diet blood glucose level at 1 to 5 mg/kg/day administered via oral gavage once daily measured on day 3 post dose. The format is functional, organism-based. The essentials: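 Non-fasted (free diet) blood glucose was tracked serially in high-fat-fed KK-Ay mice given daily gavage doses (1 or 5 mg/kg; rosiglitazone 10 mg/kg). Mean ± SEM, n = 8.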

Data set [4] concerns Mus musculus. Kind of data set: Antidiabetic activity in KK-Ay diabetic mouse model assessed as reduction in blood glucose level at 1 to 5 mg/kg/day administered via oral gavage once daily for 21 days by oral sucrose tolerance test. Format: functional, organism-based. The essentials: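 Oral sucrose tolerance test on day 20 of once-daily gavage treatment in high-fat-fed KK-Ay mice. Blood glucose followed over time, and the AUC was calculated. Mean ± SEM, n = 8.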

Data set [5] deals with Mus musculus. Kind of data set: Antidiabetic activity in KK-Ay diabetic mouse model assessed as reduction in serum insulin level at 1 to 5 mg/kg/day administered via oral gavage once daily for 21 days. The format is functional, organism-based. The essentials: (§1)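 Male KK-Ay mice (8 weeks old) on high-fat diet with water ad libitum, dosed by gavage once daily for 21 days (1 or 5 mg/kg test; rosiglitazone 10 mg/kg); female C57BL/6J mice as normal controls. Blood collected at study end. Serum lipids, insulin and glucose measured per cited method. ISI calculated from fasting blood glucose and fasting insulin. Mean ± SEM, n = 7-8.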

Data set [6] relates to Mus musculus. Kind of data set: Antidiabetic activity in KK-Ay diabetic mouse model assessed as reduction in blood glucose level at 5 mg/kg/day administered via oral gavage once daily for 21 days measured at 30 to 60 mins post glucose challenge by oral glucose tolerance test. Format: functional, organism-based. The method, boiled down:
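OGTT on day 21 of daily gavage dosing in KK-Ay mice. Blood glucose read at time points including 30 and 60 min, and the AUC was calculated. Mean ± SEM, n = 8.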

Data set [7] deals with Mus musculus. In words: Antidiabetic activity in KK-Ay diabetic mouse model assessed as reduction in blood glucose level at 5 mg/kg/day administered via oral gavage once daily measured on day 19 at 30 to 60 mins post insulin challenge by insulin tolerance test. Format: functional, organism-based. The method, boiled down: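 ITT on day 19 of treatment: after 4 h fasting, insulin 0.6 U·kg-1 given intraperitoneally. Glycaemia was sampled from the tail tip before and at set times after injection, and the AUC was computed. Mean ± SEM, n = 8.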

In data set [8] the test system is Mus musculus. Kind of data set: Hypolipidemic activity in KK-Ay diabetic mouse model assessed as reduction in serum NEFA level at 1 to 5 mg/kg/day administered via oral gavage once daily for 21 days. The format is functional, organism-based. The essentials: as §1
The subject of data set [9] is Mus musculus. In words: Hypolipidemic activity in KK-Ay diabetic mouse model assessed as reduction in serum triglyceride level at 1 to 5 mg/kg/day administered via oral gavage once daily for 21 days. Format: functional, organism-based. The essentials: as §1
Data set [10] concerns Mus musculus. In words: Hypolipidemic activity in KK-Ay diabetic mouse model assessed as reduction in serum LDL-C level at 1 to 5 mg/kg/day administered via oral gavage once daily for 21 days. The format is functional, organism-based. The method, boiled down: as §1
In data set [11] the test system is Mus musculus. Kind of data set: Decrease in hepatocyte hypertrophy in KK-Ay diabetic mouse model at 5 mg/kg/day administered via oral gavage once daily for 21 days by haematoxylin and eosin staining based microscopic or morphometric method. The format is functional, organism-based. The method, boiled down: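 At study end, liver and abdominal white adipose tissue were fixed in 10% formaldehyde PBS (pH 7.4), paraffin-embedded, sectioned and stained with haematoxylin/eosin. Sections were assessed by microscopy or morphometry at 20×.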

Data set [12] has as its system Mus musculus. Kind of data set: Acute toxicity in mouse assessed as coma up to 3 g/kg, po up to 14 days. To be noted: in vivo, 336 h.
The subject of data set [13] is Mus musculus. Kind of data set: Acute toxicity in mouse assessed as effect on sleep up to 3 g/kg, po up to 14 days. Particulars: in vivo, 336 h.
Data set [14] deals with Mus musculus. In words: Acute toxicity in mouse assessed as effect on behavior up to 3 g/kg, po up to 14 days. Particulars: in vivo, 336 h.
Data set [15] relates to Mus musculus. In words: Acute toxicity in mouse assessed as effect on physical activity up to 3 g/kg, po up to 14 days. To be noted: in vivo, 336 h.

Regarding `CC(C)=CCC/C(C)=C/CCC1=C[C@H](c2cc(O)ccc2O)OC1=O`, the inhibition result in the data set with Saccharomyces cerevisiae was “Active”. For the same molecule, the Activity result in the data set on Mus musculus [1], in the data set on Mus musculus [12], in the data set on Mus musculus [13], in the data set on Mus musculus [14] and in the data set on Mus musculus [15] was “Non-Toxic” in each case. The result in the data set on Mus musculus [2], in the data set with Mus musculus [3], in the data set on Mus musculus [4], in the data set on Mus musculus [5], with Mus musculus [6] and with Mus musculus [7] was Active. In addition, the outcome with Mus musculus [8], in the data set on Mus musculus [9], with Mus musculus [10] and with Mus musculus [11] was Active.
